The list is not random: actives were taken first. Their share in the collection is about 3.5%.
MrgX1 antag = antagonists of human MrgX1 receptor | Q96LB2 | MRGX1-HEK293 calcium flux, Fluo-4, BAM8-22 antagonism; active compounds read low | B-score at 10 µM | hit rate 1.3% among 310,000 | AID 588676;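 active = calcium-response B-score plate-corrected more than 3 library SD below zero, starting fluorescence within 5 deviations, no agonist response on first addition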;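 also: peak minus trough fluorescence over baseline after final BAM8-22 challenge near maximal dose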
Target sequence (Q96LB2 whole entry, looked up): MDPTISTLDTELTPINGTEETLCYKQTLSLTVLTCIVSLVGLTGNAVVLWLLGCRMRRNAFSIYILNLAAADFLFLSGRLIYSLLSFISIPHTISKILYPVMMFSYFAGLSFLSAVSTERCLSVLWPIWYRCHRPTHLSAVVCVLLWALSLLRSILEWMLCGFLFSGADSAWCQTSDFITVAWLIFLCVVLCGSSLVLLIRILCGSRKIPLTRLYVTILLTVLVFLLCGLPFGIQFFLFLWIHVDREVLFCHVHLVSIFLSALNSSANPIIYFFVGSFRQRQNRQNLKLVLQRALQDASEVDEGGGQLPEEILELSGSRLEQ
RGS4 block = inhibitors of human RGS4. P49798. B-score at 10 µM. hit rate 0.45% among 310,000. HEK293 M3R/RGS4 inducible, Fluo-4 calcium flux; active compounds read high; triggered by carbachol at its EC20;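 active = B-score, a plate-corrected calcium signal, over three deviations above library mean, with baseline fluorescence within five deviations of library mean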;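 also: RGS4 expression induced by doxycycline in cells with stable M3 receptor; B-score is computed from the integrated fluorescence ratio over baseline after carbachol; higher B-score means a larger calcium signal and so more RGS4 inhibition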
Target sequence (P49798 whole entry, looked up): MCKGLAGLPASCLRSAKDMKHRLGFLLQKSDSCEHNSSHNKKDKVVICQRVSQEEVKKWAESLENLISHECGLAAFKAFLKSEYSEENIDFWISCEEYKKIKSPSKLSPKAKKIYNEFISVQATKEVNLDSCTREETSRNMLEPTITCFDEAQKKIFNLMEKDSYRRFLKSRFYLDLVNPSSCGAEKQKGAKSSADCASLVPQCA
MrgX1 PAM = human MrgX1 positive allosteric modulation, primary screen; MrgX1-HEK293, Fluo-4 calcium flux, FDSS; active compounds read high; B-score at 10 µM; hit rate 0.63% among 310,000; AID 588675;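 active = plate-corrected calcium response at least 3 library SD above typical, normal starting fluorescence, not activating the receptor alone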;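 also: compound read alongside a low EC10 to EC30 dose of BAM8-22 agonist; peak minus trough fluorescence over baseline measured at the second addition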
MrgX1 ag = agonists of human MrgX1 receptor; MrgX1-HEK293 cells, Fluo-4 calcium fluorescence, agonist mode; active compounds read high; B-score at 10 µM; hit rate 0.44% among 310,000; AID 588627;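 active = calcium response B-score plate-corrected fluorescence ratio at least 3 library SD, with starting fluorescence B-score inside 5 SD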
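Assay system: MrgX1-expressing HEK293 cells / Amount: fifteen thousand cells per well / Doses: test compound in the initial addition of three / Timing: cells plated overnight, dye loaded 0.5 h 37 °C, 0.5 h room temperature / Technique: kinetic calcium dye fluorescence, Fluo-4 NW / Control set: positive and negative controls per plate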
RGS4 pot = potentiators or activators of RGS4. HEK293 M3R/inducible RGS4, carbachol calcium flux Fluo4; active compounds read low. B-score at 10 µM. hit rate 0.92% among 310,000;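 active = B-score of the integrated calcium signal more than 4 SD below the library mean, with starting fluorescence not abnormally high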;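 also: negative B-score means reduced calcium response which marks RGS4 activation or potentiation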
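test system = M3R-expressing HEK293 line, RGS4 induced by doxycycline | probe or stimulus = carbachol at ECmax as muscarinic agonist stimulus | timing = dye loading 30 min 37 °C, buffer rest 30 min RT | signal = calcium dye Fluo4 fluorescence | evaluation = B score from integrated fluorescence ratio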
MrgX1 ant reconf = reconfirmed antagonist of human MrgX1 receptor signaling; shares compounds with MrgX1 antag; MrgX1-HEK293, BAM8-22 calcium flux, Fluo-4; active compounds read low; remaining BAM8-22 calcium response % of control (active compounds read low), % at 10 µM; hit rate 19% among 2,300;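 active = remaining agonist calcium response no higher than 100% minus 3 SD of agonist-only control wells, with starting fluorescence near control levels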;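 also: agonist BAM8-22 given at a near maximal EC90 to ECmax level; peak minus minimum fluorescence divided by baseline after agonist addition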
HEK293 Ca flux = counter-screen for MrgX1 antagonists: effect in parental HEK293 cells; fluorescence ratio F(max-min)/F0 at 10 µM; hit rate 2% among 4,000; shares compounds with MrgX1 antag; AID 624111; Fluo-4 calcium fluorescence, FDSS;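 active = duplicate-averaged calcium fluorescence ratio at least three times the standard deviation of buffer wells, a nonspecific response in parental cells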
HEK293 Ca counter = MrgX1 allosteric activator counter-screen hit in parental HEK293 cells; shares compounds with MrgX1 antag; parental HEK293 calcium flux, Fluo-4 fluorescence ratio; active compounds read high; fluorescence ratio F(max-min)/F0 at 10 µM; hit rate 0.4% among 4,000; AID 624114;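 active = calcium fluorescence ratio, averaged over duplicates, at least 3 SD of the buffer-well ratio, meaning a nonspecific response in receptor-free cells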;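 also: untransfected parental HEK293 lacking MrgX1 used as counterscreen for MrgX1 allosteric activators; fluorescence change taken during the second addition on a kinetic imager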
HEK293 Ca cntr2 = counter-screen for MrgX1 activators: effect in parental HEK293 cells. shares compounds with MrgX1 antag. Fluo-4 calcium fluorescence (FDSS); active compounds read high. fluorescence ratio F(max-min)/F0 at 10 µM. hit rate 8.7% among 4,000;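 active = calcium fluorescence ratio at least three times the spread of buffer wells, meaning a non-specific response in parental cells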
Numbers stand for hits; - = inactive; . = no result given.

SMILES	MrgX1 antag	RGS4 block	MrgX1 PAM	MrgX1 ag	RGS4 pot	MrgX1 ant reconf	HEK293 Ca flux	HEK293 Ca counter	HEK293 Ca cntr2
Cc1nc(N)sc1C(=O)OCC(C)C	-8.67	-	-	-	-	-	-	-	-
COc1ccc(NC(=O)CCSc2nc(C)cs2)cc1	-	-	-	-	-	.	.	.	.
CN(C)/C=C1/N=C(c2ccccc2)OC1=O	-	-	-	-	-	.	.	.	.
O=C(NCc1ccc(Cl)s1)C1CCC(=O)N(CCc2ccccn2)C1 (stereo not drawn)	-	-	-	-	-	.	.	.	.
CCOC(=O)c1cnn(-c2ccccc2)c1N	-4.7	-	-	-	-	-	-	-	-
CCn1cc(CCCC(=O)NCc2ccc(OC)cc2)c2ccccc21	-	-	-	-	-	.	.	.	.
Oc1c(Br)cc(Cl)cc1C=Nc1ccccc1Br	-	-	-	-	-	.	.	.	.
O=C(O)C1C2CCC(O2)C1C(=O)Nc1ccc(OC(F)F)cc1 (stereo not drawn)	-	-	-	-	-	.	.	.	.
CCC(=O)Nc1nnc(-c2cccs2)s1	-5.05	-	-	-	-	-	-	-	-
O=C1CCC(=O)N1CN(C(=O)c1ccco1)c1ccccc1	-6.6	-	-	-	-	-	-	-	-
CC1CC(=O)c2cnc(NCc3ccco3)nc2C1 (stereo not drawn)	-7.2	-	-	-	-	-	-	-	-
COc1ccc(Cc2ccc(OC)c(N)c2)cc1N	-5.5	-	-	-	-	-	-	-	-
CCOC(=O)c1sc2nc(NC(=O)C(C)(C)C)sc2c1C	-5.1	-	-	-	-	79%	-	-	-
COc1nc(Nc2cccc(F)c2)nc(OC)n1	-	-	-	-	-	.	.	.	.
O=S(=O)(NCCN1CCCC1)c1ccc(Cl)cc1	-4.8	-	-	-	-	-	-	-	-
Cc1ccc(SCCNS(C)(=O)=O)cc1	-5.1	-	-	-	-	-	-	-	-
COc1ccc(CCNc2cc(C)[nH]c(=O)c2)cc1OC	-	-	-	-	-	.	.	.	.
Cc1onc(-c2ccccc2)c1C(=O)NC(=S)NNC(=O)c1ccc(O)cc1	-	-	-	-	-	.	.	.	.
C=CCn1c(SCC(=O)Nc2cc(C)on2)nnc1C1COc2ccccc2O1 (stereo not drawn)	-6.14	-	-	-	-	85.5%	-	-	-
CC(C)=CCN1CCN(Cc2c[nH]c3ccccc23)CC1CCO (stereo not drawn)	-	-	-	-	-	.	.	.	.
CC1(C(=O)NCCN2CCOCC2)C=CC2(CCCCC2)N1C(=O)c1ccccc1 (stereo not drawn)	-6.77	-	-	-	-	82.9%	-	-	-
COc1ccc(/C=C2\SC(=Nc3ccccc3)NC2=O)cc1	-	-	-	-	-	.	.	.	.
Cc1ccc(NC(=O)CC2=NC(=O)C(CC(=O)Nc3ccccc3F)S2)cc1 (stereo not drawn)	-4.9	-	-	-	-	-	-	-	-
CC(/C=C/c1ccccc1)=N/NC(=O)CCC(=O)Nc1ccccc1C	-	-	-	-	-	.	.	.	.
COc1ccc(/C=C/C(=O)Nc2ccccc2Cl)cc1S(=O)(=O)N1CCOCC1	-	-	-	-	-	.	.	.	.
SMILES	MrgX1 antag	RGS4 block	MrgX1 PAM	MrgX1 ag	RGS4 pot	MrgX1 ant reconf	HEK293 Ca flux	HEK293 Ca counter	HEK293 Ca cntr2
CCOC(=O)c1[nH]c(C)c(C(=O)OCc2ccccc2F)c1C	-	-	-	-	-	.	.	.	.
C=CCn1c(N)nc2ccccc21	-4.61	-	-	-	-	-	-	-	-
O=C1CCCC2=C1Sc1ccccc1N2	-4.8	-	-	-	-	-	-	-	-
CCCCCCCNC(=O)CN1C(=O)CSc2ccc(S(=O)(=O)N3CCOCC3)cc21	-	-	-	-	-	.	.	.	.
CCN(CC(=O)NC(C)(C)C)Cc1cc(=O)n2c(-c3ccccc3)csc2n1	-4.7	-	-	-	-	-	-	-	-
COc1cccc(C(=O)N2CCN(C(=O)c3cccc4ccccc34)CC2)c1OC	-4.9	-	-	-	-	85%	-	-	-
O=C(O)C1=C(C(=O)N2CCN(C(=O)c3ccco3)CC2)CCCC1	-5.56	-	-	-	-	-	-	-	-
CC12CCC(=O)N1C(C(=O)NCc1ccccc1Cl)CS2 (stereo not drawn)	-	-	-	-	-	.	.	.	.
Cc1nc(SCC(=O)Nc2ccc3c(c2)OCO3)c(C#N)c2c1CCCC2	-	-	-	-	-	.	.	.	.
Cc1ccccc1-c1nc(CN(C)C(C)c2ccon2)c(C)o1 (stereo not drawn)	-	-	-	-	-	.	.	.	.
COc1cc(C)c(CN2CCC(n3nccc3NC(=O)C3CCOC3)CC2)cc1C (stereo not drawn)	-	-	-	-	-	.	.	.	.
CC(/C=C/c1ccccc1)NC(N)=O (stereo not drawn)	-5.84	-	-	-	-	-	-	-	-
O=C(CN1CCC(NC(=O)c2ccccc2Cl)CC1)NCc1ccco1	-	-	-	-	-	.	.	.	.
C/C(=N\NC(=O)c1ccncc1)c1cc2ccccc2o1	-	-	-	-	-	.	.	.	.
O=C(c1ccccc1)c1ccc(CN2C(=O)c3ccccc3C2=O)o1	-5.2	-	-	-	-	-	-	-	-
C=CCc1c(C)nc(SCc2ccccc2)[nH]c1=O	-	-	-	-	-	.	.	.	.
COc1cc(C(=O)CCN2CCC(c3ccccc3)C2)cc(OC)c1OC (stereo not drawn)	-	-	-	-	-	.	.	.	.
CSc1ccccc1NC(=O)CN(C1CCCCC1)S(C)(=O)=O	-	-	-	-	-	.	.	.	.
CCOC(=O)CSC1=C(C#N)C(c2ccccc2Cl)C(C(=O)OC)C(=O)N1 (stereo not drawn)	-4.78	-	-	-	-	-	-	-	-
C=CCOC(=O)C1=C[C@@H](c2csc3ccccc23)C[C@@H](OCCCCO)O1	-	-	-	-	-	.	.	.	.
OC(CNCc1cccnc1)COc1ccc2ccccc2c1 (stereo not drawn)	-	-	-	-	-	.	.	.	.
CCCn1cc(SCC(=O)NCc2ccco2)c2ccccc21	-9	-	-	-	-	-	-	-	-
CCc1noc(C)c1C(=O)N1CCCC1	-4.66	-	-	-	-	78.0%	-	-	-

Compound activity from PubChem BioAssay.
